Tests used:
WiDr [1] = experiment: Activity against human colon carcinoma sensitive WiDr cell line.; type: functional, cell-based
MCF7 [2] = experiment: Compound was tested for antitumor activityHuman mammary carcinoma Doxorubicin resistant […] breast cell line.; type: functional, cell-based; conditions: Homo sapiens
MCF7 [3] = experiment: Antitumor activity against human mammary carcinoma mitoxantrone-resistant […] breast cell line.; type: functional, cell-based
L1210 [4] = experiment: Antitumor activity against sensitive L1210 murine leukemia cell lines.; type: functional, cell-based; conditions: Mus musculus
Outline: (§1)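 Murine L1210 leukemia cells, sensitive or MDR subline, in culture. Continuous drug exposure during MTT assay. Five concentrations per analogue, six determinations per concentration. The IC50 was derived.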

Rattus norvegicus = organism: Rattus norvegicus; experiment: Cardiotoxicity measured by the ATP/protein ratio compared with untreated controls using neonatal rat heart myocyte assay.; type: functional
Outline: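 Neonatal rat heart myocytes exposed to drug for 1 h. The ATP/protein ratio was measured versus untreated control myocytes. IC50 is the concentration reducing this ratio to 50% of control.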

UACC-375 = experiment: Antitumor activity against human melanoma UACC375 cell line.; type: functional, cell-based
Outline: (§2)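 Cultured human tumor cells (melanoma UACC375, ovarian OVCAR3) under continuous drug exposure. Growth was read by sulforhodamine or MTT assay. Five concentrations per analogue, six determinations per concentration. IC50 values were derived from these.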

A549 = experiment: Activity against A549 cancer cell line.; type: functional, cell-based; conditions: Homo sapiens
WiDr [5] = experiment: Activity against human colon carcinoma multi drug resistant (MDR)-WiDr cell line.; type: functional, cell-based
L1210 [6] = experiment: Compound was tested for antitumor activity against Murine leukemia cell line (L1210).; type: functional, cell-based; conditions: Mus musculus; outline: as §1
OVCAR-3 = experiment: Antitumor activity against human ovarian OVCAR-3 cell lines.; type: functional, cell-based; outline: as §2
[7] = (§3) The quotient of the IC50 in the myocytes divided by the mean IC50 in the three cell lines; type: functional
Outline: (§4)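 Calculated index: the myocyte IC50 divided by the mean IC50 across three tumor lines (sensitive L1210, melanoma UACC375, ovarian OVCAR3).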

MCF7 [8] = experiment: Antitumor activity against human mammary carcinoma sensitive […] breast cell line.; type: functional, cell-based
MCF7 [9] = experiment: Antitumor activity against human mammary carcinoma doxorubicin-resistant […] breast cell line.; type: functional, cell-based
L1210 [10] = experiment: Compound was tested for antitumor activity against l. Sensitive leukemia cell lines (L1210).; type: functional, cell-based; conditions: Mus musculus; outline: as §1
L1210 [11] = experiment: Antitumor activity against murine leukemia L1210 cell line.; type: functional, cell-based; conditions: Mus musculus; outline: as §1
WiDr [12] = experiment: Compound was tested for antitumor activity against The compound tested for activity against Human colon carcinoma sensitive WiDr cell line.; type: functional, cell-based
[13] = as §3; type: ADME, cell-based; conditions: myocytes versus three cell lines; read-out: Toxicity ratio; outline: as §4

IC50 (WiDr [1]) | IC50 (MCF7 [2]) | IC50 (L1210 [4]) | IC50 (UACC-375) | IC50 (A549) | IC50 (WiDr [5]) | IC50 (L1210 [6]) | IC50 (OVCAR-3) | IC50 (MCF7 [8]) | IC50 (MCF7 [9]) | IC50 (L1210 [10]) | IC50 (L1210 [11]) | IC50 (WiDr [12]) | Structure (SMILES) | IC50 (MCF7 [3]) | IC50 (Rattus norvegicus) | Toxicity ratio [7] | selectivity ratio [13]
2220 nM | 2800 nM | 6740 nM | 7550 nM | 820 nM | 4700 nM | 14800 nM | 5500 nM | 1200 nM |  |  |  |  | CN(C)CCN1C(=O)c2c(O)ccc3cc4ccccc4c(c23)C1=O | 1500 nM | > 135000 nM | >20 | 
17 nM |  |  | 4 nM | 7.1 nM | 20 nM |  | 22 nM | 13 nM | 20 nM | 5.4 nM | 6.7 nM |  | CN(C)CCN1C(=O)c2cccc3cc4cc(O)ccc4c(c23)C1=O | 17 nM | 404 nM | 40.4 | 
 |  | 25 nM | 77 nM | 61 nM | 120 nM |  | 77 nM | 32 nM | 100 nM |  | 50 nM | 100 nM | CCOc1ccc2cc3cccc4c3c(c2c1)C(=O)N(CCN(C)C)C4=O | 15 nM | 11300 nM | 188 | 
20 nM |  |  | 77 nM | 22 nM | 110 nM |  | 39 nM | 60 nM | 80 nM |  | 18 nM |  | CN(C)CCN1C(=O)c2cccc3cc4c(Cl)cccc4c(c23)C1=O | 19 nM | 1030 nM |  | 22.8

— ChEMBL document CHEMBL1129597, “2-[2'-(Dimethylamino)ethyl]-1,2-dihydro- 3H-dibenz[de,h]isoquinoline-1,3-diones with substituents at positions 4, 8, 9, 10, and 11. Synthesis, antitumor activity, and quantitative structure-activity relationships” (J Med Chem, 1996)
